From PubChem
M4 antag: CHRM4 antagonism in calcium assay. inhibition, % at 3 µM. P08173. actives 0.73% (n = 360,000). CHO-hM4 cells, ACh EC80, Fluo-8 calcium fluorescence;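 active = inhibition above its plate's cutoff, the mean inhibition of sample wells plus 3 SD, cut at about 27% in these data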
CHRM4 agonist: agonists of human muscarinic M4 receptor (CHRM4) | P08173 | CHO-K1 hM4/Gqi5, Fluo-8 calcium fluorescence; vehicle 0%, full acetylcholine response 100% | activation, % at 3 µM | actives 0.14% (n = 360,000) | AID 624127;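 active = activation above the run mean over all test wells plus 3 SD, cut at about 32% in these data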;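 note: peak over basal fluorescence ratio per well then scaled between controls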
M5 PAM: potentiates acetylcholine response at human M5 receptor; P08912; CHO-K1 hM5, Fluo-8 calcium, ACh EC20 PAM; 0% = ACh EC20, 100% = ACh EC100; activation, % at 3 µM; actives 0.3% (n = 360,000); AID 624038;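 active = activation above the run cutoff, the mean activation of all test compounds plus 3 SD, cut at about 18% in these data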
Target sequence (P08912 whole entry, looked up): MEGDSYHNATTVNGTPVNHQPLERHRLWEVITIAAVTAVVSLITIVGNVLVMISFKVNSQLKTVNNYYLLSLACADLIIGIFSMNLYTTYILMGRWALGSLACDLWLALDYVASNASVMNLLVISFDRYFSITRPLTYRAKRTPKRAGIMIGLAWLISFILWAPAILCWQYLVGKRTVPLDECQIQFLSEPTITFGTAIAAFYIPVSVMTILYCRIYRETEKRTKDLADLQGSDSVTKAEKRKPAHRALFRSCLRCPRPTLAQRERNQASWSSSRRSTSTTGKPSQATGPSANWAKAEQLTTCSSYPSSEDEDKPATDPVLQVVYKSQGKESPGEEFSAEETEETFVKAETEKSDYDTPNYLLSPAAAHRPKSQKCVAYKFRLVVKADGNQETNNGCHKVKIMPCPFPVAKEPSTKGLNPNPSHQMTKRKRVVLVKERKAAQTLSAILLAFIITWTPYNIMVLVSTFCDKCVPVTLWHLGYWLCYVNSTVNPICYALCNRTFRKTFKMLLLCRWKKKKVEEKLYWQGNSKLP
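System – CHO-K1 hM5 cells · Compound – 3 µM, single dose · Incubation – compound preincubation 140 s before EC20 acetylcholine addition · Technique – Fluo-8 calcium fluorescence · Measure – Max/basal fluorescence ratio as % of EC20–EC100 ACh window · Benchmarks – low control EC20 acetylcholine (0%), high control EC100 acetylcholine (100%) · Replication – singlicate, one well per test compound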
CHRM4 PAM: potentiates acetylcholine response at human M4 receptor; P08173; CHO-K1 hM4/Gqi5, Fluo-8 calcium fluorescence, ACh EC20; 0% = ACh EC20, 100% = maximal ACh; activation, % at 3 µM; actives 0.4% (n = 360,000);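 active = activation above its plate's cutoff, the mean activation of sample wells plus 3 SD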
M5 antag: CHRM5 antagonism in calcium assay | inhibition, % at 3 µM | actives 0.59% (n = 360,000) | P08912 | AID 624040 | CHO-hM5 cells, Fluo-8 calcium fluorescence, ACh EC80;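 active = inhibition above a per-plate cutoff, the mean of that plate's test compounds plus 3 SD, cut at about 27% in these data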
M5 ag: agonists of human muscarinic M5 receptor (CHRM5); P08912; CHO-K1 hM5 cells, Fluo-8 calcium fluorescence; 0% DMSO wells, 100% maximal acetylcholine response; activation, % at 3 µM; actives 0.19% (n = 360,000); AID 624037;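 active = activation above the run's mean over test compounds plus 3 SD, cut at about 23% in these data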;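 note: signal is peak over basal fluorescence ratio across the kinetic read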
Of the large screens only hits and unclear results are named; the others gave an inactive call. Compounds with a hit are over-represented: about 1.9% of the library has one in this group of screens.

O=C(NCCn1cc(SCc2ccc(F)cc2)c2ccccc21)c1ccccc1F	M4 antag 28
COc1ccc(N2C(=O)CSC2c2cccc(OC)c2OC)cc1 (stereo unspecified)	none
CCOC(=O)C(=O)Nc1nnc(Cc2ccc(OC)c(OC)c2)s1	none
COc1ccc(N2CCN(CC(O)COc3cc(C)ccc3C)CC2)cc1 (stereo unspecified)	none
O=Cc1cn(CC(=O)Nc2ccc3c(c2)OCO3)c2ccccc12	M5 antag 27
COc1ccc2c(c1)CC(N1CCN(C)CC1)c1cc(OC)ccc1S2 (stereo unspecified)	none
O=C(C[C@H]1C/C=C/CC[C@H](Cc2ccc(F)cc2)C(=O)O[C@H](c2ccccc2)CNC1=O)NCCO	none
CC(C)N(C)Cc1nnnn1CC(=O)NCCc1cccc(C(F)(F)F)c1	M5 PAM 22
CSc1nc(N)nc(SCC(=O)Nc2cccc(F)c2)c1C#N	M5 antag 42
CCC(Oc1nc2ccccc2nc1-c1ccccc1NC(C)=O)C(=O)c1ccccc1 (stereo unspecified)	CHRM4 PAM 33
CSc1nc(SCCN(C)C)c2c3c(sc2n1)COC(C)(C)C3	CHRM4 agonist 51.8
CCOC(=O)c1sc(NC(=O)Nc2cccc(Cl)c2)cc1C	M4 antag 37.5, M5 antag 36.9
COC(=O)c1cn(NC(=O)c2cc(OC)c(OC)c(OC)c2)c(=O)c2ccccc12	M5 PAM 24
CCn1c(C)c(C(C)=O)c(N2CCN(c3ccccc3)CC2)nc1=S	none
O=C(N/N=C\c1c(O)ccc2ccccc12)c1ccc(O)cc1	none
CCOC(=O)c1ccccc1NC(=O)COC(=O)CSc1ccccc1	CHRM4 PAM 21
CN(C)c1ccc(/C=C/C(=O)c2ccc(O)cc2)cc1	CHRM4 agonist 51.4, M5 antag 49.9, M5 ag 228.9
CC[C@]12c3[nH]c4ccc(OC)cc4c3CCN1C(=O)C(CC(=O)NCc1ccc(OC)c(OC)c1)C[C@@H]2C(=O)N1CCN(C(=O)C2CC2)CC1 (stereo partly specified)	M4 antag 29
O=C(Nc1ccc(Cl)c(Cl)c1)OCc1cncs1	none
CC[C@@H]1C/C=C\Cc2ccccc2[C@@H](C(=O)C[C@@H](O)CC(C)=O)OC1=O	none
Cc1[nH]c2ccccc2c1CC#N	none
CC1CC(C)CN(C(=O)CN2C(=O)NC3(CCCCCCC3)C2=O)C1 (stereo unspecified)	none
Cc1ccc(NC(=O)C[n+]2ccn(C3=C([O-])c4ccccc4C3=O)c2)cc1	M5 antag 29.4
CC(Oc1ccc(F)cc1)C(=O)Nc1ccc(S(=O)(=O)NC2=NCCCCC2)cc1 (stereo unspecified)	none
Cc1ccc(S(=O)(=O)N2CCC(C(=O)NCCCN3CCCC3=O)CC2)cc1	none
Cc1cc(C)cc(N(CCC(=O)Nc2nnc(C3CC3)s2)S(=O)(=O)c2ccc(Cl)cc2)c1	CHRM4 PAM 21
C/C(=N\OCC(=O)N/N=C/c1ccc(C)cc1O)c1cccs1	M5 PAM 33.0
CCOC(=O)C1=C(c2ccccc2)NC(=O)NC1c1ccc(O)c(OCC)c1 (stereo unspecified)	none
O=C(NCCCN1CCOCC1)NC1CCCCC1	none
CN1CCN(C2=Cc3cc(Cl)ccc3Sc3cc(F)ccc32)CC1	M4 antag 49.5, M5 antag 44.5
COc1ccc2c(c1)OC[C@H]1[C@H]2N2C(=O)c3ccccc3NC(=O)[C@@]2(C)[C@H]1c1ccccc1	M4 antag 56
COc1ccc(CC(=O)Nc2nc(-c3ccc(OC)c(OC)c3)cs2)cc1OC	M5 ag 23
Clc1ccc(OCc2nc(-c3ccccn3)no2)c(Br)c1	none
CCC1Nc2ncnc(N3CCOCC3)c2N(Cc2ccc(Cl)cc2)C1=O (stereo unspecified)	CHRM4 PAM 24
Cc1c(C(=O)c2ccc(Cl)cc2[N+](=O)[O-])c2ccccn2c1CCC#N	M5 PAM 19.3
Cc1ccccc1OCCn1cc(C(=S)N2CCCC2)c2ccccc21	none
COc1ccc(Cc2nnc(NC(=O)CSc3ccc(C)cc3)s2)cc1OC	CHRM4 agonist 95.3, M5 ag 74.4
CCOC(=O)CC(=O)CSc1nnc2sc3ccccc3n12	M5 PAM 34.7
CCOC(=O)[C@]12CCCC=C1N(Cc1ccccc1)C(=O)[C@H](CC(=O)NCc1cccc3ccccc13)C2	none
CCN1C(=C(C#N)C#N)C=Cc2cc(C)ccc21	none
COc1ccccc1-c1cc(NC(C)=O)c2ncc(-c3cccc(C(C)=O)c3)n2c1	none
CCOc1ccc(-c2nc(CSCC(=O)N3CCN(c4cccc(OC)c4)CC3)c(C)o2)cc1	M5 antag 27.2
COC(=O)c1oc2ccc(Br)cc2c1NC(=O)CCCN1C(=O)c2ccccc2C1=O	M4 antag 97.6, M5 antag 28.8
CC1(C)N=C(N)N=C(N)N1c1ccccc1	none
CCCS(=O)(=O)n1nc(-c2ccc(C)cc2)cc1N	none
CCCCCN(C(=O)CSc1n[nH]c(-c2ccc(C)cc2)n1)c1c(N)n(CCCC)c(=O)[nH]c1=O	none
CCCS(=O)(=O)n1nc(-c2ccc(OC)cc2)cc1N	M4 antag 31
CC1=C(C)C(=O)C(N2CCOCC2)=CC1=O	M5 PAM 21.2
Nc1cccc([N+](=O)[O-])c1	none
O=C(CSc1nc(O)c(C2CCCCC2)c(=O)[nH]1)Nc1ccc(F)cc1	none
CCNC(=O)C1(C)CCN(C(=O)c2ccc3ccccc3c2)C1 (stereo unspecified)	none
COc1ccc(C(=O)Nc2ccc3nc(C)sc3c2)cc1S(=O)(=O)N1CCOCC1	none
CCOC(=O)C1CCN(C(=O)c2ccc(C)o2)CC1	M4 antag 100
CN(CC1COc2ccccc2O1)C(=O)c1cc(COc2c(F)cccc2F)on1 (stereo unspecified)	none
COc1ccccc1NC(=O)CSc1nncn1N	M5 PAM 19
COC1CC(NC(C)=O)C(OC(=O)c2ccccc2)C(CBr)O1 (stereo unspecified)	none
COc1ccccc1N1C(=O)C2C(C(=O)c3ccccc3)=NN(c3ccc(C)cc3)C2C1=O (stereo unspecified)	none
Cc1cc(NC(=O)c2cccc([N+](=O)[O-])c2)no1	none
O=C(Nc1ccc(Cl)cc1)c1ccc(-n2cncn2)c([N+](=O)[O-])c1	M4 antag 28.7
O=C(Cn1cc(F)c(=O)[nH]c1=O)c1ccco1	none
CC(=NNC(=S)N1CCN(c2ccccn2)CC1)c1nccs1	M4 antag 43, M5 antag 29
O=C(NCc1ccc(OC(F)(F)F)cc1)C1CCC(=O)N(C2CC2)C1 (stereo unspecified)	none
c1ccc(CCNc2ncnc3ccccc23)cc1	M5 antag 30
